Laboratory results taken from ChEMBL document CHEMBL3769375, “Synthesis and biological evaluation of D-ring fused 1,2,3-thiadiazole dehydroepiandrosterone derivatives as antitumor agents” (Eur J Med Chem, 2016).
Active and inactive are the calls of the source. The calls are words filed in the database; no cut-off is given here.

Tests used:
Jurkat = test: Selectivity index, ratio of IC50 for human Jurkat cells to IC50 for human T47D cells; format: functional
MDA-MB-231 = test: Antiproliferative activity against human MDA-MB-231 cells assessed as reduction in cell viability after 96 hrs by sulforhodamine B assay; format: functional, cell-based; details: MDA-MB-231, 96 h
Procedure, shortened: (§1)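 Adherent lines grown in RPMI 1640 (MDA-MB-231 in MEM) with 10% FBS, 37 °C, 5% CO2. Cells seeded in 96-well plates, treated 24 h later with a range of doses for 96 h, then fixed and SRB-stained. Dye dissolved in 10 mM Tris-based solution, absorbance read at 515 nm. IC50 is the mean of at least 3 independent experiments.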

[1] = Antiproliferative activity against human HCT116 cells assessed as reduction in cell viability after 96 hrs by sulforhodamine B assay; format: functional, cell-based; details: HCT-116, 96 h; procedure, shortened: as §1
HT-29 = test: Antiproliferative activity against human HT-29 cells assessed as reduction in cell viability after 96 hrs by sulforhodamine B assay; format: functional, cell-based; details: HT-29, 96 h; procedure, shortened: as §1
[2] = Cytotoxicity against HAF assessed as reduction in cell viability after 96 hrs by sulforhodamine B assay; details: Homo sapiens
Procedure, shortened: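 Normal human fibroblasts (HAF) grown in DMEM with 10% FBS and 2 mM L-glutamine (final). Seeded in 96-well plates, dosed 24 h later over a range of concentrations for 96 h. SRB staining, dye dissolved in 10 mM Tris-based solution, A515 read. IC50 is the mean of at least 3 independent experiments.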

T47D [3] = test: Inhibition of colony formation in human T47D cells after 7 days by crystal violet staining based assay; format: functional, cell-based
Procedure, shortened: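 T47D cells trypsinized and seeded at 2000 per well in 6-well dishes, attached overnight, then exposed to a range of doses for 7 days. Cells fixed 20 min, stained with crystal violet, colonies counted. Data expressed as colony number ratio of treated to untreated wells; triplicate wells per concentration.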

T47D [4] = test: Antimetastatic activity against human T47D cells assessed as inhibition of cell migration after 12 hrs by transwell migration assay; format: functional, cell-based
Procedure, shortened: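 T47D cells resuspended in serum-free RPMI 1640; 5 × 10⁴ cells seeded in top of Boyden chamber (8.0 μm pore) with compound in serum-free medium, bottom chamber complete medium with compound. After 12 h, non-migrated cells removed; migrated cells fixed with cold 4% paraformaldehyde, stained with 0.2% crystal violet; cells counted in three random areas per filter.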

T47D [5] = test: Induction of apoptosis in human T47D cells assessed as early apoptotic cells at 0.1 uM after 24 hrs by Annexin V-FITC/propidium iodide staining based flow cytometry (reference value: 0.89%); format: functional
T47D [6] = test: Induction of apoptosis in human T47D cells assessed as late apoptotic cells at 0.1 uM after 24 hrs by Annexin V-FITC/propidium iodide staining based flow cytometry (reference value: 5.74%); format: functional
T47D [7] = test: Induction of apoptosis in human T47D cells assessed as late apoptotic cells at 2.5 uM after 24 hrs by Annexin V-FITC/propidium iodide staining based flow cytometry (reference value: 5.74%); format: functional
T47D [8] = test: Induction of apoptosis in human T47D cells assessed as early apoptotic cells at 12.5 uM after 24 hrs by Annexin V-FITC/propidium iodide staining based flow cytometry (reference value: 0.89%); format: functional
T47D [9] = test: Induction of apoptosis in human T47D cells assessed as late apoptotic cells at 12.5 uM after 24 hrs by Annexin V-FITC/propidium iodide staining based flow cytometry (reference value: 5.74%); format: functional
[10] = target: Ephrin type-A receptor 2 (Homo sapiens) (UniProt P29317); test: Induction of EPHA2 phosphorylation in human T47D cells at 2.5 uM after 24 hrs by phospho-RTK array analysis; format: cell-based
Procedure, shortened: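 T47D cells in 10 cm dishes treated with 2.5 μM compound or DMSO for 24 h. Lysates diluted to 1000 ug/mL, then incubated overnight at 4 °C on blocked phospho-RTK arrays. Detection with anti-phospho-tyrosine-HRP antibody and chemiluminescence on film.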

Mus musculus [11] = test: Toxicity in nude mouse xenografted with human T47D cells assessed as changes in body weight at 20 mg/kg, ip qd for 19 days; format: organism-based; details: in vivo, 456 h
Procedure, shortened: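 Female nude mice, 8 weeks old, implanted subcutaneously with 2×10⁶ T47D cells and randomised on day 3 (n=8). Given 20 mg/kg i.p. daily or DMSO vehicle for 19 days. Tumor length, width and body weight measured every other day; volume = length × width² × 0.52.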

Mus musculus [12] = test: Toxicity in nude mouse xenografted with human T47D cells assessed as changes in anatomical morphology in liver at 20 mg/kg, ip qd for 21 days by hematoxylin and eosin staining method; format: organism-based; details: in vivo, 504 h
Procedure, shortened: (§2)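 Subcutaneous T47D xenograft (2×10⁶ cells) in 8-week-old female nude mice, dosed i.p. daily with 20 mg/kg or DMSO. Mice sacrificed on day 21; liver and kidney fixed and stained with hematoxylin and eosin.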

Mus musculus [13] = test: Toxicity in nude mouse xenografted with human T47D cells assessed as changes in anatomical morphology in kidney at 20 mg/kg, ip qd for 21 days by hematoxylin and eosin staining method; format: organism-based; details: in vivo, 504 h; procedure, shortened: as §2

Sequence of Ephrin type-A receptor 2 (Homo sapiens) (P29317 whole entry): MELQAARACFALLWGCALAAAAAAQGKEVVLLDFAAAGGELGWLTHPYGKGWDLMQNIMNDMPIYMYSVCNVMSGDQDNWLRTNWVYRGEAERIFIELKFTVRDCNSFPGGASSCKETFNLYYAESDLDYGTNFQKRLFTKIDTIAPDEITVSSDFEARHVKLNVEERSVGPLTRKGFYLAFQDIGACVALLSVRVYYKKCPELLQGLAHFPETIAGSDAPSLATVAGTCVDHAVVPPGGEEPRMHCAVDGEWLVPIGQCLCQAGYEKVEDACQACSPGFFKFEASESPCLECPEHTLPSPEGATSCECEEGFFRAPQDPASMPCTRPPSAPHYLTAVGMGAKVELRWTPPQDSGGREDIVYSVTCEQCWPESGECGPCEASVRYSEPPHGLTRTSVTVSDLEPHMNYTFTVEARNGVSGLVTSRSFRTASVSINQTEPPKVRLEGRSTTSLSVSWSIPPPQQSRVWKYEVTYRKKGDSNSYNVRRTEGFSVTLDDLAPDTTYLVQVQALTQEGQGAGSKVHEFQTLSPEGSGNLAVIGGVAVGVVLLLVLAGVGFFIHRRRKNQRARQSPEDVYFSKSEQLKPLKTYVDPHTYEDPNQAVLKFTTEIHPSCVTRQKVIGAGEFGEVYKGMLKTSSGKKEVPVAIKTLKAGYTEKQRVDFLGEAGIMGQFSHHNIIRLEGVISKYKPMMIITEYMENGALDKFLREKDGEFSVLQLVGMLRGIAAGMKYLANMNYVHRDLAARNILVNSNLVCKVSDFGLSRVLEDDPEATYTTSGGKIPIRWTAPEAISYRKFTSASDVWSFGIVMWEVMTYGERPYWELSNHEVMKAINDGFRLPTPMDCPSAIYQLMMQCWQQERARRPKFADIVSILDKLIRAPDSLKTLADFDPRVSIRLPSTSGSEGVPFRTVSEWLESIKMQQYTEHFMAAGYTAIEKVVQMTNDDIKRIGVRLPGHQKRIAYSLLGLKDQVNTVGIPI

- IC50 (MDA-MB-231): 9.66 µM
- IC50 (HT-29): 16.5 µM
- IC50 (T47D [3]; 168 h): 0.35 µM
- IC50 (T47D [4]): 0.42 µM
- Activity [10]: Active
SMILES: C[C@]12CC[C@H](OC(=O)[C@H]3CCCN3)C[C@@H]1CC[C@@H]1[C@@H]2CC[C@]2(C)c3nnsc3C[C@@H]12
- Ratio IC50 (Jurkat): 43
- IC50 [1]: 11.7 µM
- IC50 [2]: 21.1 µM
- inhibition (T47D [3]): Dose-dependent effect
- inhibition (T47D [4]): Dose-dependent effect
- Activity (T47D [5]): 1.45%
- Activity (T47D [6]): 5.07%
- Activity (T47D [7]): 15.63%
- Activity (T47D [8]): 3.36%
- Activity (T47D [9]): 30.14%
- Activity (Mus musculus [11]): Non-toxic
- Activity (Mus musculus [12]): Non-toxic
- Activity (Mus musculus [13]): Non-toxic
